Measurements from ChEMBL document CHEMBL3352472, “Discovery of 4-aryl-7-hydroxyindoline-based P2Y1 antagonists as novel antiplatelet agents” (J Med Chem, 2014).
Active and inactive are the calls of the source. The calls are words filed in the database; no cut-off is given here.

Columns and labels:
[1] = Metabolic stability in human liver microsomes assessed as compound remaining at 0.5 uM after 10 mins; type: ADME; settings: read-out: Stability
In short: (§1)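 Compound at 0.5 μM incubated 10 min with 1 mg/mL human, rat or mouse liver microsomes; percentage of parent remaining reported.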

[2] = Metabolic stability in rat liver microsomes assessed as compound remaining at 0.5 uM after 10 mins; type: ADME; settings: read-out: Stability; in short: as §1
[3] = Metabolic stability in mouse liver microsomes assessed as compound remaining at 0.5 uM after 10 mins; type: ADME; settings: read-out: Stability; in short: as §1
P2Y purinoceptor 1 [4] = target: T1, P2Y purinoceptor 1 (Homo sapiens, UniProt P47900); assay: Antagonist activity at P2Y1 receptor in washed human platelets assessed as 1 uM 2-methylthio-ADP-induced calcium flux by FLIPR assay; type: functional
hERG (KCNH2) = hERG (KCNH2) (Homo sapiens, UniProt Q12809); assay: Inhibition of human ERG at 1 uM by patch clamp assay
[5] = Volume of distribution at steady state in rat at 0.5 mg/kg by cassette dosing method; type: ADME, organism-based; parameters: dose 0.5 mg/kg; settings: in vivo, read-out: Vdss
[6] = Clearance in rat at 0.5 mg/kg by cassette dosing method; type: ADME, organism-based; parameters: dose 0.5 mg/kg; settings: in vivo
[7] = Oral bioavailability in rat at 0.5 mg/kg by cassette dosing method; type: ADME, organism-based; settings: in vivo
P2Y purinoceptor 1 [8] = target: T1, P2Y purinoceptor 1; assay: Antagonist activity at P2Y1 receptor in platelet-enriched human plasma assessed as 10 uM ADP-induced platelet aggregation at 40 uM preincubated for 1 min followed by ADP induction measured at 5 mins by aggregometric analysis; type: cell-free
Oryctolagus cuniculus [9] = assay: Induction of bleeding time in rabbit model of electrically-induced carotid artery thrombosis at 80% antithrombotic dose administered 30 mins before electrical stimulation (reference value: 1 +/- 0.05); type: organism-based; settings: in vivo, 0.5 h
Oryctolagus cuniculus [10] = assay: Antithrombotic activity in rabbit model of electrically-induced carotid artery thrombosis assessed as reduction in thrombus formation dosed 30 mins before electrical stimulation; type: functional, organism-based

T1 sequence (P47900 whole entry): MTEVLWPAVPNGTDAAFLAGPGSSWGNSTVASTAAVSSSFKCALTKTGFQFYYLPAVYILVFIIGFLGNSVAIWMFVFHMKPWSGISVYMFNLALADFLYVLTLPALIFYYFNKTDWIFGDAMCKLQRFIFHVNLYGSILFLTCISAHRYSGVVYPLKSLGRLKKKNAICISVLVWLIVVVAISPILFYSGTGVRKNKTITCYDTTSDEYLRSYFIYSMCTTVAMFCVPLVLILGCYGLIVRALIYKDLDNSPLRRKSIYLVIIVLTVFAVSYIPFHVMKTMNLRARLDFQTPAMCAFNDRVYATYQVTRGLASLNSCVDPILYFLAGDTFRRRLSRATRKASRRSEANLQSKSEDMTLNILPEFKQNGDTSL
Chain of hERG (KCNH2) (Q12809 whole entry): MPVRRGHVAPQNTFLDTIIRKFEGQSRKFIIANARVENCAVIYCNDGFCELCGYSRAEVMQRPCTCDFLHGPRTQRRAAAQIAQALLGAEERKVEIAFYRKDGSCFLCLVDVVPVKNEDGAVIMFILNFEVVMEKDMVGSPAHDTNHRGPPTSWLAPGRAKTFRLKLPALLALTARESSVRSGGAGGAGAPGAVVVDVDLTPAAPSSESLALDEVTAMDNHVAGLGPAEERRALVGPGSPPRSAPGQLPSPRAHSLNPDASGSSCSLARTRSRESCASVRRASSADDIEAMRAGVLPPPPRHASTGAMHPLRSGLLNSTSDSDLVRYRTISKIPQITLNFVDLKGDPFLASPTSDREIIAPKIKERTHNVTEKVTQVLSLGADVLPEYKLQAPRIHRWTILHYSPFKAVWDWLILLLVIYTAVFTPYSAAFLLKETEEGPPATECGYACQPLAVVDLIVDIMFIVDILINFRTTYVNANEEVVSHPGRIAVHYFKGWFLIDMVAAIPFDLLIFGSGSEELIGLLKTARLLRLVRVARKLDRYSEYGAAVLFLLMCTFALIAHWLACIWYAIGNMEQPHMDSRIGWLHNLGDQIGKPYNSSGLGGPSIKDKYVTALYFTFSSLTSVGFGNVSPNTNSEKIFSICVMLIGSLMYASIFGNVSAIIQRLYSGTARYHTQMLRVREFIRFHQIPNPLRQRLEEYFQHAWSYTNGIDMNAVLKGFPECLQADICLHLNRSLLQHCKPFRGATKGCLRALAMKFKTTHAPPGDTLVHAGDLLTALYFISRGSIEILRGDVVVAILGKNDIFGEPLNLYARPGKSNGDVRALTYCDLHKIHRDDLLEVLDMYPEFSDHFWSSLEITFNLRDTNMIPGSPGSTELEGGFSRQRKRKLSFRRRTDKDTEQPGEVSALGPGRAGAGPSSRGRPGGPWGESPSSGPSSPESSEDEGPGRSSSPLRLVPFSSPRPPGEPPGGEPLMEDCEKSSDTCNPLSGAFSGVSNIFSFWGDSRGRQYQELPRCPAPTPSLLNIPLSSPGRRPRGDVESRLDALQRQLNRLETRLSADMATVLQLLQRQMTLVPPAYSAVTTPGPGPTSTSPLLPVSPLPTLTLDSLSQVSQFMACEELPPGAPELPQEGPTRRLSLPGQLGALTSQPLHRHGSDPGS

Row | remaining at 10 min, 0.5 µM [1] | remaining at 10 min, 0.5 µM [2] | remaining at 10 min, 0.5 µM [3] | IC50 (P2Y purinoceptor 1 [4]) | SMILES | also measured
1 | 87% | 89% | 83% | 0.33 nM | CC1(C)CN(c2ccccc2NC(=O)Nc2ccc(OC(F)(F)F)cc2)c2c(O)ccc(-c3ccc(F)cc3)c21 | –
2 | 88% | 100% | 80% | – | CC1(C)CN(c2ccccc2NC(=O)Nc2ccc(OC(F)(F)F)cc2)c2c(O)c(F)cc(-c3ccc(Cl)cc3)c21 | –
3 | 63% | 59% | 64% | 0.57 nM | CC1(C)CN(c2ccccc2NC(=O)Nc2ccc(OC(F)(F)F)cc2)c2c(O)ccc(-c3cc(F)cc(F)c3)c21 | –
4 | 67% | 59% | 56% | 0.15 nM | CC1(C)CN(c2ccccc2NC(=O)Nc2ccc(OC(F)(F)F)cc2)c2c(O)ccc(-c3cccc(F)c3)c21 | –
5 | 96% | 94% | 89% | 1.51 nM | CC1(C)CN(c2ccccc2NC(=O)Nc2ccc(OC(F)(F)F)cc2)c2c(O)ccc(-c3ccc(C(F)(F)F)cc3)c21 | –
6 | – | – | – | 0.09 nM | CCOC(=O)C1(C)CN(c2ccccc2NC(=O)Nc2ccc(OC(F)(F)F)cc2)c2c(O)ccc(Cl)c21 (stereo not given) | –
7 | 90% | 81% | 66% | 1.8 nM | CC1(C)CN(c2ccccc2NC(=O)Nc2ccc(OC(F)(F)F)cc2)c2c(O)ccc(-c3ccc(F)c(F)c3)c21 | –
8 | 75% | 80% | 75% | 0.47 nM | CC1(C)CN(c2ccccc2NC(=O)Nc2ccc(OC(F)(F)F)cc2)c2c(O)cc(F)c(-c3cc(F)nc(F)c3)c21 | –
9 | 16% | 5% | 16% | – | CNC(=O)C1(C)CN(c2ccccc2NC(=O)Nc2nc3ccc(F)cc3s2)c2c(O)ccc(Cl)c21 (stereo not given) | inhibition (P2Y purinoceptor 1 [8]): 46%
10 | 80% | 0% | 75% | 0.03 nM | CC1(C)CN(c2ccccc2NC(=O)Nc2csc(Cl)n2)c2c(O)ccc(-c3ccc(F)cc3)c21 | –
11 | – | – | – | – | CC(=O)Oc1cc2c(s1)CCN(C(C(=O)C1CC1)c1ccccc1F)C2 (stereo not given) | fold change (FC) (Oryctolagus cuniculus [9]): 6; inhibition (Oryctolagus cuniculus [10]): Active
12 | 47% | 14% | 54% | 0.05 nM | CCOC(=O)C1(C)CN(c2ccccc2NC(=O)Nc2nc3ccc(Cl)nc3s2)c2c(O)ccc(Cl)c21 (stereo not given) | –
13 | 84% | 83% | 78% | 0.13 nM | CC1(C)CN(c2ccccc2NC(=O)Nc2ccc(OC(F)(F)F)cc2)c2c(O)ccc(-c3ccc(Cl)cc3)c21 | –
14 | 41% | 61% | 42% | 0.3 nM | CC1(C)CN(c2ccccc2NC(=O)Nc2ccc(OC(F)(F)F)cc2)c2c(O)cc(F)c(-c3ncc(F)cn3)c21 | –
15 | 77% | 83% | 67% | – | CC1(C)CN(c2ccccc2NC(=O)Nc2ccc(OC(F)(F)F)cc2)c2c(O)cc(F)c(-c3cnc(Cl)cn3)c21 | –
16 | 45% | 34% | 52% | 0.04 nM | CC(C)(C)CN1CCCC1c1ccc(NC(=O)Nc2ccccc2N2CC(C)(C)c3c(-c4ccc(F)cc4)ccc(O)c32)cc1 (stereo not given) | –
17 | 81% | 72% | 79% | 0.52 nM | CC1(C)CN(c2ccccc2NC(=O)Nc2ccc(OC(F)(F)F)cc2)c2c(O)ccc(-c3ccc(F)cc3F)c21 | –

Row | remaining at 10 min, 0.5 µM [1] | remaining at 10 min, 0.5 µM [2] | remaining at 10 min, 0.5 µM [3] | IC50 (P2Y purinoceptor 1 [4]) | SMILES | also measured
18 | – | – | – | – | COC(=O)[C@H](c1ccccc1Cl)N1CCc2sccc2C1 [CLOPIDOGREL] | fold change (FC) (Oryctolagus cuniculus [9]): 6; inhibition (Oryctolagus cuniculus [10]): Active
19 | 100% | 97% | 65% | 0.57 nM | CC1(C)CN(c2ccccc2NC(=O)Nc2ccc(OC(F)(F)F)cc2)c2c(O)cc(F)c(-c3ccc(C(F)(F)F)cn3)c21 | –
20 | 68% | 69% | 73% | 0.51 nM | CC1(C)CN(c2ccccc2NC(=O)Nc2ccc(OC(F)(F)F)cc2)c2c(O)cc(F)c(-c3ccc(C(F)(F)F)nc3)c21 | –
21 | 76% | 67% | 48% | 0.37 nM | CC1(C)CN(c2ccccc2NC(=O)Nc2ccc(OC(F)(F)F)cc2)c2c(O)ccc(-c3ccccc3)c21 | –
22 | – | – | – | 0.14 nM | CC1(C)CN(c2ccccc2NC(=O)Nc2nc3ccc(Cl)nc3s2)c2c(O)ccc(Cl)c21 | –
23 | – | – | – | – | CC1(C(=O)O)CN(c2ccccc2NC(=O)Nc2nc3ccc(Cl)nc3s2)c2c(O)ccc(Cl)c21 (stereo not given) | inhibition (P2Y purinoceptor 1 [8]): 90%
24 | 58% | 39% | 53% | 0.02 nM | CC(C)CN1CCCC1c1ccc(NC(=O)Nc2ccccc2N2CC(C)(C)c3c(-c4ccc(F)cc4)ccc(O)c32)cc1 (stereo not given) | Vd [5]: 9.8 L/kg; clearance [6]: 2.04 L/h/kg; bioavailability [7]: 4%
25 | 79% | 58% | 66% | 1.96 nM | CC1(CC(F)(F)F)CN(c2ccccc2NC(=O)Nc2ccc(OC(F)(F)F)cc2)c2c(O)ccc(Cl)c21 (stereo not given) | –
26 | 62% | 54% | 48% | 0.37 nM | CC1(C)CN(c2ccccc2NC(=O)Nc2ccc(OC(F)(F)F)cc2)c2c(O)ccc(-c3ccccc3F)c21 | –
27 | 92% | 79% | 88% | 2.3 nM | CC1(C)CN(c2ccccc2NC(=O)Nc2ccc(OC(F)(F)F)cc2)c2c(O)cc(F)c(-c3ccc(Cl)s3)c21 | –
28 | 75% | 74% | 65% | 0.13 nM | CC1(C)CN(c2ccccc2NC(=O)Nc2nc3ccc(Cl)nc3s2)c2c(O)ccc(-c3ccc(F)cc3)c21 | –
29 | 66% | 57% | 58% | 0.39 nM | CC1(C)CN(c2ccccc2NC(=O)Nc2ccc(OC(F)(F)F)cc2)c2c(O)ccc(Cl)c21 | –
30 | 95% | 55% | 52% | 0.08 nM | Cc1nc(NC(=O)Nc2ccccc2N2CC(C)(C)c3c(-c4ccc(F)cc4)ccc(O)c32)cs1 | –
31 | 80% | 71% | 66% | 0.45 nM | CC1(C)CN(c2ccccc2NC(=O)Nc2ccc(OC(F)(F)F)cc2)c2c(O)c(F)cc(-c3ccc(F)cc3)c21 | –
32 | 73% | 84% | 77% | 0.23 nM | CC1(C)CN(c2ccccc2NC(=O)Nc2ccc(OC(F)(F)F)cc2)c2c(O)cc(F)c(-c3ccc(F)cc3)c21 | –
33 | – | – | – | – | CC1(CO)CN(c2ccccc2NC(=O)Nc2nc3ccc(Cl)nc3s2)c2c(O)ccc(Cl)c21 (stereo not given) | inhibition (P2Y purinoceptor 1 [8]): 72%

Row | SMILES | remaining at 10 min, 0.5 µM [1] | remaining at 10 min, 0.5 µM [2] | remaining at 10 min, 0.5 µM [3] | IC50 (P2Y purinoceptor 1 [4]) | also measured
34 | CC(C)(C)CN1CCC2(CC1)CN(c1ccccc1NC(=O)Nc1nc3ccc(Cl)nc3s1)c1c(O)ccc(Cl)c12 | – | – | 84% | – | inhibition at 1 µM (hERG (KCNH2)): 57%; Vd [5]: 5.4 L/kg; clearance [6]: 0.624 L/h/kg
35 | CC(C)(C)CN1CCC2(CC1)CN(c1ccccc1NC(=O)Nc1ccc(OC(F)(F)F)cc1)c1c(O)cc(F)c(-c3ccc(Cl)cc3)c12 | 78% | 72% | 74% | 0.16 nM | Vd [5]: 1.3 L/kg; clearance [6]: 0.222 L/h/kg; bioavailability [7]: 15%
36 | CC(C)(C)CN1CCC2(CC1)CN(c1ccccc1NC(=O)Nc1ccc(OC(F)(F)F)cc1)c1c(O)cc(F)c(-c3ccc(F)cc3)c12 | 81% | 80% | 67% | 0.09 nM | Vd [5]: 1 L/kg; clearance [6]: 0.252 L/h/kg; bioavailability [7]: 17%
